Experimental data: ChEMBL document CHEMBL3085690, “Naturally occurring antimicrobial peptide OH-CATH30 selectively regulates the innate immune response to protect against sepsis” (J Med Chem, 2013)
Active and inactive are the calls of the source. No cut-off for these calls is given here.

Molecular target: Transcription factor p65 (Mus musculus) (UniProt Q04207)
Assay: Activation of NFkappaB p65 in mouse BMDM assessed as phosphorylation at 10 ug/ml after 15 to 30 mins by Western blotting
Summary of the method: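 BMDMs came from mouse bone marrow cultured in RPMI 1640 with 10% FCS and 20% L929-conditioned medium. After treatment, lysates were run on 10% SDS−PAGE, transferred to PVDF, blocked with 5% BSA, and probed for phospho-p65. Detection used an HRP anti-rabbit IgG secondary and chemiluminescence.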

Sequence of Transcription factor p65 (Mus musculus) (Q04207 whole entry): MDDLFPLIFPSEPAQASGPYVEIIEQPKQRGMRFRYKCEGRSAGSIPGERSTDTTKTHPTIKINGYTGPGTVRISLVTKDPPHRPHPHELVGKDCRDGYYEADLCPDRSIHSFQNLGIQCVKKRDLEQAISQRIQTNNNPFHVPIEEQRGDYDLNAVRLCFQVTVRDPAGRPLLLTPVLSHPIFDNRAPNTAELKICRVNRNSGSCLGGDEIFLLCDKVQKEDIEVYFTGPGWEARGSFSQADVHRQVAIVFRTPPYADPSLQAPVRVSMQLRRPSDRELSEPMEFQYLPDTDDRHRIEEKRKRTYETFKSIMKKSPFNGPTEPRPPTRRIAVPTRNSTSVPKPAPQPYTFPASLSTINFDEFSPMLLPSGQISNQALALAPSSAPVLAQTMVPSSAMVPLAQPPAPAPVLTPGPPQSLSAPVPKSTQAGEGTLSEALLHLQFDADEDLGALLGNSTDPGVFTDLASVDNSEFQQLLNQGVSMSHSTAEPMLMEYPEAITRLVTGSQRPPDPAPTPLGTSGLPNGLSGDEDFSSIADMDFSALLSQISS

CC[C@H](C)[C@H](NC(=O)[C@H](CCCCN)NC(=O)[C@H](CCC(=O)O)NC(=O)[C@H](CCCCN)NC(=O)[C@H](CO)NC(=O)[C@H](CCCCN)NC(=O)[C@H](CCCNC(=N)N)NC(=O)[C@H](Cc1ccccc1)NC(=O)[C@H](Cc1ccccc1)NC(=O)[C@H](CC(=O)O)NC(=O)CNC(=O)[C@H](CC(C)C)NC(=O)[C@@H](N)CC(C)C)C(=O)NCC(=O)N[C@@H](CCCCN)C(=O)N[C@@H](CCC(=O)O)C(=O)N[C@@H](Cc1ccccc1)C(=O)N[C@@H](CCCCN)C(=O)N[C@@H](CCCNC(=N)N)C(=O)N[C@H](C(=O)N[C@H](C(=O)N[C@@H](CCC(N)=O)C(=O)N[C@@H](CCCNC(=N)N)C(=O)N[C@H](C(=O)N[C@@H](CCCCN)C(=O)N[C@@H](CC(=O)O)C(=O)N[C@@H](Cc1ccccc1)C(=O)N[C@@H](CC(C)C)C(=O)N[C@@H](CCCNC(=N)N)C(=O)N[C@@H](CC(N)=O)C(=O)N[C@@H](CC(C)C)C(=O)N[C@H](C(=O)N1CCC[C@H]1C(=O)N[C@@H](CCCNC(=N)N)C(=O)N[C@H](C(=O)N[C@@H](CCC(=O)O)C(=O)N[C@@H](CO)C(=O)O)[C@@H](C)O)C(C)C)[C@@H](C)CC)C(C)C)[C@@H](C)CC
Activity: Active
